Assay outcomes as filed in PubChem.
ZTA DNA inh: counter-screen for EBNA-1 inhibitors: inhibitors of Epstein-Barr virus ZTA; inhibition, % at 11 µM; ZTA-DNA binding, fluorescence polarization; P03206; 320,000 tested, 0.15% active; in the data active = inhibition above about 33%
Target sequence (P03206 whole entry, looked up): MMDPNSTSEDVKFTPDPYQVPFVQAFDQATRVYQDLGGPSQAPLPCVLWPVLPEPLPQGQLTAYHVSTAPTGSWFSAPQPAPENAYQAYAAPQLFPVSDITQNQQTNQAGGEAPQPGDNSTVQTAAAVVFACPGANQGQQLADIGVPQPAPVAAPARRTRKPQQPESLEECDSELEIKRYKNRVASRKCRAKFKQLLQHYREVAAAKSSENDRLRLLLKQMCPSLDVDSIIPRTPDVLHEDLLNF
EBNA-1 inhibitor: EBNA-1 DNA-binding inhibitors, primary screen, biochemical, fluorescence polarization. inhibition, % at 14.8 µM. 300,000 tested, 0.34% active; in the data active = inhibition above about 28%
PP1 inh: PP1-alpha phosphatase inhibitors, primary screen, counter-screen for PP5 inhibitor project, biochemical, fluorescence, OMFP substrate, single point; Serine/threonine-protein phosphatase PP1-alpha catalytic subunit (Homo sapiens), P62136; purified PP1alpha; inhibition, % at 6.7 µM; 320,000 tested, 0.9% active; AID 2235, 2010;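 active = inhibition above the mean inhibition of all tested compounds plus 3 SD, computed separately for each screening campaign, cut at about 15% in these data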
HCV NS3 hel inh: inhibitors of HCV NS3 helicase, primary screen, biochemical, Cy5 molecular beacon fluorescence; NS3 helicase DNA unwinding; inhibition, % at 10.9 µM; Hepatitis C virus NS3 helicase; 290,000 tested, 0.56% active;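 active = inhibition above the mean of all tested compounds plus 3 SD, set per campaign, cut at about 35% in these data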;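 note: 0% = DMSO wells and 100% = thioflavine S control wells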
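Compound dosing – single dose, 10.9 µM nominal final, DMSO 0.8% final · System – NS3 helicase fragment of HCV · Buffer or medium – MOPS pH 6.5, MgCl2, DTT, Tween20, BSA · Signal – Cy5 beacon fluorescence read at start and 1 h · Also added – annealed dual-labelled DNA beacon duplex, ATP-started · Schedule – 1 h at 25 °C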
HCV core dimer: inhibitors of HCV core protein dimerization, primary screen, biochemical, TR-FRET, high-throughput | AID 1899, 2009 | 300,000 tested, 0.33% active | TR-FRET GST/Flag-core106 dimerization, 1536-well | inhibition, % at 5 µM;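 active = inhibition above the mean of all tested compounds plus 3 SD, set per screening campaign, cut at about 45% in these data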
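Assay system: Tagged HCV core106 pair (GST and Flag) | Buffer or medium: KF-containing HEPES buffer, pH 7.45, DTT, CHAPS, BSA | Also added: Eu donor and XL665 acceptor anti-tag antibodies | Dosing: One concentration, 5 µM, in 0.5% DMSO | Timing: 4 h at 22.5 °C | Technique: TR-FRET 671 and 617 nm emission | Repeats: Singlicate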
* marks the source's active call; other numbers are inactive results; . = no result given. The list is not random: actives were taken first. Their share in the collection is about 1.9%.

SMILES	ZTA DNA inh	EBNA-1 inhibitor	PP1 inh	HCV NS3 hel inh	HCV core dimer
CCN(CC)c1nc2cc(OC)ccc2cc1C#N	8	-1	3	-1	55*
O=C1N=C(N2CCN(c3ccccc3)CC2)S/C1=C/c1ccco1	-13	-10	0	16	8
CCC(=O)NC(c1cccs1)c1cc([N+](=O)[O-])c2cccnc2c1O (stereo not given)	5	1	12	-1	-16
Cc1cc(N2Cc3ccccc3C2)ccc1C=O	-9	3	4	1	48*
CCCCn1c(=O)[nH]c(=O)c2c1nc(-c1ccc(C#N)cc1)n2C1CCCC1	12	3	10	-3	58*
O=C(Nc1ccc(N2CCOCC2)cc1)C1CC(=O)N(c2ccccc2)C1 (stereo not given)	-3	6	4	0	5
COc1ccc(NC(=O)CSC2=C(C#N)C(c3ccco3)C(C(=O)Nc3nc4ccccc4s3)=C(C)N2)cc1 (stereo not given)	-1	6	4	-61	48*
CSc1ccccc1NC(=O)c1cc(-c2cccnc2)nc2ccc(Br)cc12	2	-14	17*	-6	17
Cc1cc(C)n2nc(SCc3cc(=O)oc4cc(O)ccc34)nc2n1	-8	0	5	3	74*
COc1cc(C2C(C(=O)c3ccco3)=C(O)C(=O)N2CCc2ccccc2)ccc1O (stereo not given)	15	0	15*	9	-4
C[C@@H]1CC=C[C@H]2[C@H]1C(=O)N(Cc1ccccc1)[C@H]2c1ccc(F)c(-c2ccc(N(C)C)cc2)c1	-9	-4	16*	.	12
O=C(c1ccco1)N1CCN(C(=O)c2ccccc2[N+](=O)[O-])CC1	-8	-10	-2	1	-1
Nc1c2c(=O)oc(-c3ccccc3)cc2nn1-c1ccccc1	7	4	-2	6	7
Cc1[nH]c2c(C)cccc2c1CCNC(=O)c1ccc2c(c1[N+](=O)[O-])C(=O)c1ccccc1C2=O	-7	11	9	-4	60*
Cc1ccc(NC(=O)c2c3c(nc4ccccc24)CCC3)cc1	17	5	2	6	18
C=CCn1c(COc2ccccc2-c2ccccc2)nnc1SCC(=O)NC(=O)NCc1ccco1	0	1	16*	-4	11
Cc1ccc(/C=C/C(=O)N2CCc3ccccc32)o1	6	-7	-1	28	63*
COc1ccccc1CN1CC(C(=O)N2CCOCC2)CCC1=O (stereo not given)	3	1	-3	1	0
O=C(CC(SCCO)c1ccc2c(c1)OCO2)c1cccs1 (stereo not given)	12	3	-2	1	4
COc1ccc2c(c1O)C(=O)c1ccccc1C2=O	4	14	-2	7	0
CN(c1ccc(Cl)cc1)c1cc(=O)n(C)c2ccccc12	-1	5	5	14	67*
Cn1cc(-c2cc(C(=O)O)on2)cn1	-5	-9	-1	6	3
C/C=C/C=C/C(=O)N1CC2(CC(c3cccc(NC(=O)/C=C/C)c3)=NO2)C[C@@H]1C(N)=O (stereo not given in full)	-6	5	-1	.	47*
O=C(OCC(=O)N1CCCc2ccccc21)C1CCN(S(=O)(=O)c2cccs2)CC1	-11	-8	-4	-6	12
CCOc1ccc(C2C(C(=O)c3ccc(C)o3)=C(O)C(=O)N2Cc2cccnc2)cc1 (stereo not given)	5	-6	15*	13	1
SMILES	ZTA DNA inh	EBNA-1 inhibitor	PP1 inh	HCV NS3 hel inh	HCV core dimer
O=C(COC(=O)c1ccccc1Cc1ccccc1)Nc1ccc(SC(F)F)cc1	-12	4	16*	9	-1
O=C(c1ccccc1)N1CCN(c2ccc(N3CCOCC3)nn2)CC1	14	2	-6	.	2
Cc1onc(-c2ccccc2)c1C(=O)Nc1nc(-c2ccccc2)cs1	4	8	3	-5	54*
COCc1c(Br)c(C)nc(OCC(=O)N/N=C/c2cc(C)n(-c3ccc([N+](=O)[O-])cc3)c2C)c1C#N	3	-3	-3	0	48*
Nc1ccc(O)c(C(=O)O)c1	-3	-1	1	.	-3
COc1ccc2c(c1)OC[C@H]1[C@H]2N2C(=O)c3cc(OC)c(OC)cc3NC(=O)[C@@]2(C)[C@H]1c1ccccc1	7	-4	4	.	46*
